Reference: ChEMBL document CHEMBL5108074 (J Med Chem, 2022)

Legend:
Cathepsin D = Cathepsin D (Homo sapiens, UniProt P07339); assay: Inhibition of human Cathepsin D preincubated for 5 mins followed by substrate addition by fluorometer analysis
Cytochrome P450 2C8 = Cytochrome P450 2C8 (Homo sapiens, UniProt P10632); assay: Inhibition of CYP2C8 in human liver microsomes assessed as reduction in 6 alpha-hydroxypaclitaxel metabolite formation incubated for 30 mins in presence of NADPH by LC-MS/MS analysis; format: ADME, Microsome
[1] = target: Voltage-gated inwardly rectifying potassium channel KCNH2 (Homo sapiens, UniProt Q12809); assay: Inhibition of hERG expressed in CHO cells by whole cell patch clamp assay; format: toxicity, cell-based
Voltage-gated inwardly rectifying potassium channel KCNH2, sequence (Q12809 whole entry): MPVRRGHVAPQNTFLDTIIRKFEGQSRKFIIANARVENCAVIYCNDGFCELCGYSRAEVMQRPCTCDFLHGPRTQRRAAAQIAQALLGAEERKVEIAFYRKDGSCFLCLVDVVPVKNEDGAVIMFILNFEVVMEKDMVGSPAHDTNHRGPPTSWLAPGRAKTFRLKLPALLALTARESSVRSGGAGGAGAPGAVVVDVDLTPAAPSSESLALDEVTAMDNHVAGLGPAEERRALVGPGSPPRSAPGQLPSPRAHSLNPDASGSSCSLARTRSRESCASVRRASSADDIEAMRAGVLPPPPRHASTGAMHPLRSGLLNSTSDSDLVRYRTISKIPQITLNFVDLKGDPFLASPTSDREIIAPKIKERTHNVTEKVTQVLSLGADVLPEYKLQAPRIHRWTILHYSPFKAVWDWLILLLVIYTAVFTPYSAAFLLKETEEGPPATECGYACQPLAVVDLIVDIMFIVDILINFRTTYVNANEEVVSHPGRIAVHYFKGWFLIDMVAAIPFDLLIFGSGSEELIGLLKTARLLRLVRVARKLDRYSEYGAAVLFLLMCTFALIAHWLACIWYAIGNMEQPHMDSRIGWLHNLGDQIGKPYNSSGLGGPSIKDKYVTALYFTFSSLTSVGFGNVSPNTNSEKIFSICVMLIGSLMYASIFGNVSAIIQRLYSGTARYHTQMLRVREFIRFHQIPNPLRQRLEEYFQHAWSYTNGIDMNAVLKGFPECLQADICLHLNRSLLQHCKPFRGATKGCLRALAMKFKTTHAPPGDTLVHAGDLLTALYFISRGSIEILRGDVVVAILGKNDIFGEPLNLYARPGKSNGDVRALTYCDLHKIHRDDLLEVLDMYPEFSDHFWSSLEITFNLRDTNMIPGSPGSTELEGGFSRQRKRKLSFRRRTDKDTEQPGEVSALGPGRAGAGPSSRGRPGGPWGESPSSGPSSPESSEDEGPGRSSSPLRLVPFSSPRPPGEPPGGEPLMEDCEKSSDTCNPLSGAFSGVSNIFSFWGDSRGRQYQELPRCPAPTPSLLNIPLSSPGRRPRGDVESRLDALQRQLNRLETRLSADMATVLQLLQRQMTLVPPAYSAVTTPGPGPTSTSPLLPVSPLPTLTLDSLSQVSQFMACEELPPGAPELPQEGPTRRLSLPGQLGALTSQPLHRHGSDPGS
In short: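 hERG K+ current recorded by automated whole-cell patch clamp in CHO cells stably expressing hERG. Concentrations tested up to a maximum of 33 μM.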

Cytochrome P450 2D6 = Cytochrome P450 2D6 (Homo sapiens, UniProt P10635); assay: Inhibition of CYP2D6 in human liver microsomes assessed as reduction in dextrorphan metabolite formation incubated for 30 mins in presence of NADPH by LC-MS/MS analysis; format: ADME, Microsome
[2] = Half life in Sprague-Dawley rat at 10 mg/kg, po and 1 mg/kg, iv measured upto 24 hrs by LC-MS analysis; format: ADME, organism-based; conditions: in vivo
In short: (§1)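 Male Sprague-Dawley rats, two per route, single dose. IV: 1 mg/kg given as 1 mL/kg of a nominal 1 mg/mL formulation in vehicle. PO: 10 mg/kg given as 5 mL/kg of a 2 mg/mL formulation. PK parameters from noncompartmental analysis. Clearance expressed relative to rat liver blood flow of 80 mL/min/kg.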

Tryptase = Tryptase (Homo sapiens, UniProt Q9BZJ3+Q15661+Q9NRR2); assay: Inhibition of human tryptase preincubated for 5 mins followed by substrate addition by fluorometer analysis; format: protein assay
In short: (§2)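 Human proteases, typically purified from plasma, preincubated with compound for 5 min. A protease-specific fluorogenic substrate was then added and cleavage followed kinetically on a fluorometer. IC50 from a four-parameter logistic fit to the normalized rate of fluorescence increase.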

[3] = Thermodynamic solubility of the compound in FaSSIF at 1 mg/ml at pH 6.5 using crystalline form of sample measured after 4 hrs; format: physicochemical; conditions: simulated gi fluid, pH 6.5, 4 h
In short: (§3)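 Compound (nominal 1 or 100 mg/mL as free base) added to biorelevant medium preheated to 37 °C: FaSSGF at pH 1.6 or FaSSIF at pH 6.5. Vortexed, then shaken 4 h at 37 °C (~500 rpm). Centrifuged at 15000g for 10 min at 37 °C. Supernatant diluted and quantified against calibration standards. Crystalline material used where stated.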

[4] = Metabolic stability in human liver microsomes assessed as intrinsic clearance per mg of protein measured upto 60 mins in presence of NADPH regenerating system by LC-MS/MS analysis; format: ADME, Microsome; conditions: microsomes, 1 h
[5] = Clearance in Sprague-Dawley rat blood at 1 mg/kg, iv measured upto 24 hrs by LC-MS analysis; format: ADME, organism-based; conditions: whole blood; in short: as §1
Cytochrome P450 2C19 = Cytochrome P450 2C19 (Homo sapiens, UniProt P33261); assay: Inhibition of CYP2C19 in human liver microsomes assessed as reduction in 4-hydroxymephenytoin metabolite formation incubated for 30 mins in presence of NADPH by LC-MS/MS analysis; format: ADME, Microsome
Cytochrome P450 2C19, sequence (P33261 whole entry): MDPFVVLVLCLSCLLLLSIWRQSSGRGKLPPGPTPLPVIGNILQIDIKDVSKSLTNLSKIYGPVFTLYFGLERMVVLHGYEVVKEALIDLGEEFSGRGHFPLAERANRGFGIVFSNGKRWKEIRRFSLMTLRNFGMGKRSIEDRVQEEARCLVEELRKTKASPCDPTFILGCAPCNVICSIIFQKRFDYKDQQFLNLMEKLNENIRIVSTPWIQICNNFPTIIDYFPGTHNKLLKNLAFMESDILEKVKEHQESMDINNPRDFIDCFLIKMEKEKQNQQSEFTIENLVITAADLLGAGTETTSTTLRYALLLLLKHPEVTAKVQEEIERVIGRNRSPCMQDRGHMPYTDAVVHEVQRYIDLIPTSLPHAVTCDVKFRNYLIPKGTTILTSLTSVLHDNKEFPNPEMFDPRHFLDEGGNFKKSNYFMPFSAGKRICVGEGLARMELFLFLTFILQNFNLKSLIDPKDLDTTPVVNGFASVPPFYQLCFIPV

[6] = Genotoxicity in Salmonella typhimurium by non-GLP bacterial mutagenicity Ames test; format: toxicity; conditions: salmonella enterica subsp. enterica serovar typhimurium
[7] = Clearance in Beagle dog assessed as liver blood flow at 1 mg/kg, iv measured upto 24 hrs by LC-MS analysis; format: ADME, organism-based, Canis lupus familiaris; conditions: in vivo
Prothrombin = Prothrombin (Homo sapiens, UniProt P00734); assay: Inhibition of human thrombin preincubated for 5 mins followed by substrate addition by fluorometer analysis
In short: (§4)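 Each protease (commercial, typically purified from human plasma) was preincubated with inhibitor for 5 min, then a fluorogenic substrate specific to that enzyme was added. Cleavage was followed kinetically by fluorometry. IC50 came from a four-parameter logistic fit to the normalized rate of fluorescence increase.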

Cytochrome P450 2C9 = Cytochrome P450 2C9 (Homo sapiens, UniProt P11712); assay: Inhibition of CYP2C9 in human liver microsomes assessed as reduction in 4 hydroxy-diclofenac metabolite formation incubated for 30 mins in presence of NADPH by LC-MS/MS analysis; format: ADME, Microsome
Cytochrome P450 2C9, sequence (P11712 whole entry): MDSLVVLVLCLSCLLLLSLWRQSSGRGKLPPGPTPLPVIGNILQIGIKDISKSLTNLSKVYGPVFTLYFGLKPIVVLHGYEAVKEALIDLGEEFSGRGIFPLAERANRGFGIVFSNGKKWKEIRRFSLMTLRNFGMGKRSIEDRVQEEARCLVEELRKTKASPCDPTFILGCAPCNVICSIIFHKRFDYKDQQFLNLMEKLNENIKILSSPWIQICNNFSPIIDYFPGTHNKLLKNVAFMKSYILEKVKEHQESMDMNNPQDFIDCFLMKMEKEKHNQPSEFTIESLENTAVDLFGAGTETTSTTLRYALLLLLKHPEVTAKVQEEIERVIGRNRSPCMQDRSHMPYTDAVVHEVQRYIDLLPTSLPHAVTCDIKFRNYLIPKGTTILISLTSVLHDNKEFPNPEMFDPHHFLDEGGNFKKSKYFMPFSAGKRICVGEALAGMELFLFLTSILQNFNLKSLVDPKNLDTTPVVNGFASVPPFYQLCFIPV

[8] = Apparent permeability of the compound across apical side to basolateral side in human Caco-2 cells incubated for 1 hr by LC-MS/MS analysis; conditions: caco-2, 1 h
Coagulation factor XI = Coagulation factor XI (Homo sapiens, UniProt P03951); assay: Inhibition of human factor 11a preincubated for 5 mins followed by substrate addition by fluorometer analysis
Coagulation factor XI, sequence (P03951 19-387 limits assumed): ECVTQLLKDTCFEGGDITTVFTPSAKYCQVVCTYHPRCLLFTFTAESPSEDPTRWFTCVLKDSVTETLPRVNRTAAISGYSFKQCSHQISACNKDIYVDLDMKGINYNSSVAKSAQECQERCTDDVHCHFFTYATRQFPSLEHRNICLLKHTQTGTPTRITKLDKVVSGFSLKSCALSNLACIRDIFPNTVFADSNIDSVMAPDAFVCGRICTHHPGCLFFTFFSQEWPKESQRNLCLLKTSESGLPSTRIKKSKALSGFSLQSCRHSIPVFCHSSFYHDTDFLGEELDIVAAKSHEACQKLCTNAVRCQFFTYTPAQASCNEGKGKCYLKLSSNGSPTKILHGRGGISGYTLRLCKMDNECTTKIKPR
Coagulation factor XI, sequence (P03951 388-625 limits assumed): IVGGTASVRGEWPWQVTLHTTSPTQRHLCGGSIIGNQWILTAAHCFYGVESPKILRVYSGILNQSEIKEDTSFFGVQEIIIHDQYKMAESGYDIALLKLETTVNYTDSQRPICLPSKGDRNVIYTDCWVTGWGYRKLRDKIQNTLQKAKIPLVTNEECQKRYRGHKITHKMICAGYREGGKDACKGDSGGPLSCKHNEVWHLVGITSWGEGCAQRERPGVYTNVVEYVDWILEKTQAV
In short: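 Enzyme from the selectivity panel of serine proteases, typically purified from human plasma. The inhibitor was preincubated with the enzyme for 5 min before a protease-specific fluorogenic substrate was added. Substrate cleavage was followed kinetically. IC50 came from a four-parameter logistic fit to the normalized rate of fluorescence increase.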

[9] = Clearance in Beagle dog blood at 1 mg/kg, iv measured upto 24 hrs by LC-MS analysis; format: ADME, organism-based, Canis lupus familiaris; conditions: whole blood
[10] = Clearance in Sprague-Dawley rat assessed as liver blood flow at 1 mg/kg, iv measured upto 24 hrs by LC-MS analysis; format: ADME, organism-based; conditions: in vivo; in short: as §1
Plasminogen = Plasminogen (Homo sapiens, UniProt P00747); assay: Inhibition of human plasmin preincubated for 5 mins followed by substrate addition by fluorometer analysis; in short: as §4
Cathepsin G = Cathepsin G (Homo sapiens, UniProt P08311); assay: Inhibition of human Cathepsin G preincubated for 5 mins followed by substrate addition by fluorometer analysis; in short: as §4
Cathepsin G, sequence (P08311 whole entry): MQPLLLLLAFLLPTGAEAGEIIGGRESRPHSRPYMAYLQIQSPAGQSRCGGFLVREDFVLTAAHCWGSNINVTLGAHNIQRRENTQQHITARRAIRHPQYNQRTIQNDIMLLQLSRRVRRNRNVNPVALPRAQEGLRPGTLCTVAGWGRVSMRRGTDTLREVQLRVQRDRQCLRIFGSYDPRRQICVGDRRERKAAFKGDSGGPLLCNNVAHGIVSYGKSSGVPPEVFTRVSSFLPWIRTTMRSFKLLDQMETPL

[11] = Volume of distribution at steady state in Beagle dog at 1 mg/kg, po and 1 mg/kg, iv measured upto 24 hrs by LC-MS analysis; format: ADME, organism-based, Canis lupus familiaris; conditions: in vivo
Cytochrome P450 2B6 = Cytochrome P450 2B6 (Homo sapiens, UniProt P20813); assay: Inhibition of CYP2B6 in human liver microsomes assessed as reduction in hydroxybupropion metabolite formation incubated for 30 mins in presence of NADPH by LC-MS/MS analysis; format: ADME, Microsome
Cytochrome P450 2B6, sequence (P20813 whole entry): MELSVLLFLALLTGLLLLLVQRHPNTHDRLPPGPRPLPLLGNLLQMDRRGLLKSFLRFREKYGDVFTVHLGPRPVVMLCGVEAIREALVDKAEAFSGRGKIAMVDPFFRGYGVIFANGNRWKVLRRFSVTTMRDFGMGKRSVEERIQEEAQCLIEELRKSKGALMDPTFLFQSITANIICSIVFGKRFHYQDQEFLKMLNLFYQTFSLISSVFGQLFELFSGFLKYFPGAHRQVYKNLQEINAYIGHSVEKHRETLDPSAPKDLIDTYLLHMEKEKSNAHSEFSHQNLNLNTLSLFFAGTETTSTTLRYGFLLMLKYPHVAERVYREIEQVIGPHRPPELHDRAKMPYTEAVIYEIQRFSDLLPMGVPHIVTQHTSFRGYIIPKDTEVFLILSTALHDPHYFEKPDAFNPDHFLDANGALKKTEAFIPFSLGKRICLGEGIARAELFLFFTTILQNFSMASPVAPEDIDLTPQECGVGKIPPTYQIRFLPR

Cytochrome P450 3A4 = Cytochrome P450 3A4 (Homo sapiens, UniProt P08684); assay: Inhibition of CYP3A4 in human liver microsomes assessed as reduction in 6beta-hydroxymidazolam metabolite formation using midazolam as substrate incubated for 30 mins in presence of NADPH by LC-MS/MS analysis; format: ADME, Microsome
Cytochrome P450 3A4, sequence (P08684 whole entry): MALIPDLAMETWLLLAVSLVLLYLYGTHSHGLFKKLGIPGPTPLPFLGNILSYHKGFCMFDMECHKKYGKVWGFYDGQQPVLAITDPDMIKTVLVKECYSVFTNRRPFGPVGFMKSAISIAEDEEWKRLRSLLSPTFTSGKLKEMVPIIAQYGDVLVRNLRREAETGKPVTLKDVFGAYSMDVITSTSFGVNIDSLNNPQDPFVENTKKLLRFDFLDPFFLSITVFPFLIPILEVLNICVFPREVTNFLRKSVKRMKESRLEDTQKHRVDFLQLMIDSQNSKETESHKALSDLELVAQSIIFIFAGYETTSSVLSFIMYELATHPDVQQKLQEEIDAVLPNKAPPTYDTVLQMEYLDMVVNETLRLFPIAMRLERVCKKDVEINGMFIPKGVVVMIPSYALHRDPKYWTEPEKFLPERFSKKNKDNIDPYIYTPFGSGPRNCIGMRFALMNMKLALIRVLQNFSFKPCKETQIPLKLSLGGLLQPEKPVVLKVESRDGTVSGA

Trypsin = Trypsin (Homo sapiens, UniProt P07477+P07478+P35030); assay: Inhibition of human trypsin preincubated for 5 mins followed by substrate addition by fluorometer analysis; format: protein assay; in short: as §2
[12] = Thermodynamic solubility of the compound in FaSSIF at 1 mg/ml at pH 6.5 measured after 4 hrs; format: physicochemical; conditions: simulated gi fluid, pH 6.5, 4 h; in short: as §3
[13] = Thermodynamic solubility of the compound in FaSSGF at 1 mg/ml at pH 1.6 measured after 4 hrs; format: physicochemical; conditions: buffer, pH 1.6, 4 h; in short: as §3
[14] = Thermodynamic solubility of the compound in FaSSGF at 100 mg/ml at pH 1.6 measured after 4 hrs; conditions: pH 1.6, 4 h
Coagulation factor XII = Coagulation factor XII (Homo sapiens, UniProt P00748); assay: Inhibition of human factor 12a preincubated for 5 mins followed by substrate addition by fluorometer analysis; in short: as §4
Coagulation factor XII, sequence (P00748 20-372 limits assumed): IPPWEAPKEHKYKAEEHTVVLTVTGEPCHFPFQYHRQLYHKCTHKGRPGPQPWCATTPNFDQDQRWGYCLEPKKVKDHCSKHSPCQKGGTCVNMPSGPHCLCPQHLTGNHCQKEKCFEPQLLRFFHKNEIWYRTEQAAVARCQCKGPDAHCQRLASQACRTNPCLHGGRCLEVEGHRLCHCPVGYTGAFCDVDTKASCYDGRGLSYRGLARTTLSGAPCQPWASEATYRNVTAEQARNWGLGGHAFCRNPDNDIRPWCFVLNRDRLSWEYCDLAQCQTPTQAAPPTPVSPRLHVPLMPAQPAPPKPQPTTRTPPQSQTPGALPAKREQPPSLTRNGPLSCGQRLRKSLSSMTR
Coagulation factor XII, sequence (P00748 373-615 limits assumed): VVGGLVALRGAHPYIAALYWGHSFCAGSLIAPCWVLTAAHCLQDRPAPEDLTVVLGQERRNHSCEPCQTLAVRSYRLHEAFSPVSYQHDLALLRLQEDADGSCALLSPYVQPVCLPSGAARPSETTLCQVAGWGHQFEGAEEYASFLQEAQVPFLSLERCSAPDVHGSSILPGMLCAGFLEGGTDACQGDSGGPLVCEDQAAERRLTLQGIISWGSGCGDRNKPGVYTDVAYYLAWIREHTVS

[15] = Oral bioavailability in Sprague-Dawley rat at 10 mg/kg measured upto 24 hrs by LC-MS analysis; format: ADME, organism-based; conditions: in vivo; in short: as §1

Cathepsin D, sequence (P07339 65-162 limits assumed): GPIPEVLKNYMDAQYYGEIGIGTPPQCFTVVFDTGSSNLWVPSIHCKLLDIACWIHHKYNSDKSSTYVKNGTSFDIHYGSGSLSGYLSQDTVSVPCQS
Cathepsin D, sequence (P07339 169-412 limits assumed): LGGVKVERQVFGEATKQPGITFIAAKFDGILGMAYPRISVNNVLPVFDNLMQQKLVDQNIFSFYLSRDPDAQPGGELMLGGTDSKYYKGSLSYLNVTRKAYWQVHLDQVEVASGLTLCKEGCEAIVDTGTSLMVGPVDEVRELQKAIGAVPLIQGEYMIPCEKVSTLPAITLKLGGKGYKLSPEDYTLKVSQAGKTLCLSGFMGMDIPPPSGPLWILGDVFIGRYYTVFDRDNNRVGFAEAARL

`COCc1nn(Cc2ccc(Cn3ccccc3=O)cc2)cc1C(=O)NCc1nccc(OC)c1F` [SEBETRALSTAT] gave an IC50 (Cathepsin D) of over 10 µM, an IC50 (Cytochrome P450 2C8) of over 25 µM and an IC50 [1] of over 33 µM. It also gave an IC50 (Cytochrome P450 2D6) of over 25 µM, a t1/2 [2] of 1 h and an IC50 (Tryptase) of over 10 µM. For the same compound, the Therm_solubility [3] was 110 µg/mL, the microsomal intrinsic clearance [4] was 14 µL/min and the clearance [5] was 20.9 mL/min/kg. For the same compound, the IC50 (Cytochrome P450 2C19) was over 25 µM, the Activity [6] was “Non-Toxic” and the LBF [7] was 33%. For the same compound, the IC50 (Prothrombin) was over 40 µM, the IC50 (Cytochrome P450 2C9) was over 25 µM and the Papp [8] was 9 10^-6 cm/s. The IC50 (Coagulation factor XI) was over 40 µM, the clearance [9] was 10.9 mL/min/kg and the LBF [10] was 26%. It also gave an IC50 (Plasminogen) of over 40 µM, an IC50 (Cathepsin G) of over 10 µM and a Vdss [11] of 0.65 L/kg. For the same compound, the IC50 (Cytochrome P450 2B6) was over 25 µM, the IC50 (Cytochrome P450 3A4) was over 25 µM and the IC50 (Trypsin) was over 40 µM. It also gave a Therm_solubility [12] of 220 µg/mL, a Therm_solubility [13] of over 1000 µg/mL and a Therm_solubility [14] of 11000 µg/mL. The IC50 (Coagulation factor XII) was over 40 µM and the F [15] was 82%.
